Reference: ChEMBL document CHEMBL3351374, “Semisynthetic teicoplanin derivatives as new influenza virus binding inhibitors: synthesis and antiviral studies” (Bioorg Med Chem Lett, 2014)
≈ marks a conversion by molar mass, not a printed value.

How the values were obtained:
[1] = test system: Influenza B virus; test: Antiviral activity against Influenza B virus (B/HK/05/1972) infected in MDCK cells assessed as virus-induced cytopathic effect after 72 hrs by microscopy; type: functional, cell-based; settings: B/Hong Kong/05/1972, MDCK
[2] = Cytotoxicity against MDCK cells assessed as reduction in cell viability after 72 hrs by MTS assay; type: cell-based, Canis lupus familiaris; settings: dog
[3] = Selectivity ratio of CC50 for MDCK cells assessed as reduction in cell viability after 72 hrs by MTS assay to EC50 for Influenza A virus A/Virginia/ATCC3/2009 infected in MDCK cells; type: cell-based; settings: dog, read-out: Ratio CC50/EC50
[4] = Selectivity ratio of MCC for MDCK cells assessed as change in cell morphology after 72 hrs by microscopy to EC50 for Influenza A virus A/Virginia/ATCC3/2009 infected in MDCK cells; type: cell-based; settings: dog
[5] = test system: Influenza A virus; test: Antiviral activity against Influenza A virus A/Virginia/ATCC3/2009 infected in MDCK cells assessed as virus-induced cytopathic effect after 72 hrs by microscopy; type: functional, organism-based; settings: A/Virginia/ATCC3/2009, MDCK
[6] = test system: Influenza A virus; test: Antiviral activity against Influenza A virus (A/PR/8/34(H1N1)) infected in MDCK cells assessed as reduction in host cell viability after 72 hrs by MTS assay; type: functional, organism-based; settings: A/Puerto Rico/8/1934(H1N1)
[7] = Inhbition of Influenza A virus (A/X-31(H3N2) hemagglutinin binding to 2 hrs compound pre-incubated MDCK cells assessed as reduction in viral RNA measured after 1 hr by RT-qPCR analysis; type: cell-based
Outline: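 Influenza virus binding to MDCK host cells measured with compound at 50, 10, 2 and 0.4 µM.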

[8] = Retention time of the compound by HPLC method; type: physicochemical
[9] = Cytotoxicity against chicken RBC assessed as minimum concentration required for hemagglutination by microscopy; type: cell-based, Gallus gallus; settings: erythrocyte
Outline: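 Chicken red blood cells incubated with compound without virus. The value is the minimal concentration causing hemagglutination.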

[10] = test system: Influenza A virus; test: Antiviral activity against Influenza A virus A/Virginia/ATCC3/2009 infected in MDCK cells assessed as reduction in host cell viability after 72 hrs by MTS assay; type: functional, organism-based; settings: A/Virginia/ATCC3/2009, MDCK
[11] = test system: Influenza B virus; test: Antiviral activity against Influenza B virus (B/HK/05/1972) infected in MDCK cells assessed as reduction in host cell viability after 72 hrs by MTS assay; type: functional, cell-based; settings: B/Hong Kong/05/1972, MDCK
[12] = Cytotoxicity against MDCK cells assessed as change in cell morphology after 72 hrs by microscopy; type: cell-based, Canis lupus familiaris; settings: dog
Outline: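 Uninfected MDCK cells exposed to compound. MCC is the minimal concentration causing minimal alterations in cell morphology, assessed by microscopy.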

[13] = Antiviral activity against Influenza A virus (A/HK/7/1987(H3N2)) infected in MDCK cells assessed as virus-induced cytopathic effect after 72 hrs by microscopy; type: functional, cell-based, Influenza A virus (A/Hong Kong/7/1987(H3N2))
[14] = test system: Influenza A virus; test: Antiviral activity against Influenza A virus (A/PR/8/34(H1N1)) infected in MDCK cells assessed as virus-induced cytopathic effect after 72 hrs by microscopy; type: functional, organism-based; settings: A/Puerto Rico/8/1934(H1N1)
[15] = Antiviral activity against Influenza A virus (A/HK/7/1987(H3N2)) infected in MDCK cells assessed as reduction in host cell viability after 72 hrs by MTS assay; type: functional, cell-based, Influenza A virus (A/Hong Kong/7/1987(H3N2))
[16] = test system: Staphylococcus aureus; test: Antibacterial activity against methicillin-sensitive Staphylococcus aureus ATCC 29213 by broth microdilution method; type: functional
[17] = test system: Influenza A virus; test: Antiviral activity against Influenza A virus infected in chicken RBC assessed as minimum concentration required for inhibition of 2 hemagglutinating units of virus-induced hemagglutination after 1 hr by microscopy; type: functional
Outline: (§1)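 Chicken red blood cells incubated with virus at 1, 2 or 4 HA-U plus compound. The value is the minimal concentration causing inhibition of hemagglutination.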

[18] = test system: Influenza A virus; test: Antiviral activity against Influenza A virus infected in chicken RBC assessed as minimum concentration required for inhibition of 1 hemagglutinating unit of virus-induced hemagglutination after 1 hr by microscopy; type: functional; outline: as §1
[19] = test system: Enterococcus faecalis; test: Antibacterial activity against vanA gene-positive Enterococcus faecalis 15376 by broth microdilution method; type: functional
[20] = test system: Enterococcus faecalis; test: Antibacterial activity against Enterococcus faecalis ATCC 29212 by broth microdilution method; type: functional
[21] = test system: Staphylococcus epidermidis; test: Antibacterial activity against biofilm forming Staphylococcus epidermidis ATCC 35984 by broth microdilution method; type: functional
[22] = test system: Bacillus spizizenii; test: Antibacterial activity against Bacillus subtilis ATCC 6633 by broth microdilution method; type: functional
[23] = test system: Enterococcus faecalis; test: Antibacterial activity against vanA gene-positive Enterococcus faecalis ATCC 51299 by broth microdilution method; type: functional
[24] = test system: Staphylococcus epidermidis; test: Antibacterial activity against biofilm forming Staphylococcus epidermidis harboring mecA gene by broth microdilution method; type: functional
[25] = test system: Influenza A virus; test: Antiviral activity against Influenza A virus infected in chicken RBC assessed as minimum concentration required for inhibition of 4 hemagglutinating units of virus-induced hemagglutination after 1 hr by microscopy; type: functional; outline: as §1
[26] = test system: Staphylococcus aureus; test: Antibacterial activity against methicillin-resistant Staphylococcus aureus ATCC 33591 by broth microdilution method; type: functional

Structure (SMILES)	EC50 [1] [µM]	CC50 at 72 h [2] [µM]	EC50 [5] [µM]	EC50 [6] [µM]	Retention_time [8] [min]	EC50 [10] [µM]	EC50 [11] [µM]	MCC at 72 h [12] [µM]	EC50 [13] [µM]	EC50 [14] [µM]	EC50 [15] [µM]	MIC [16] [µg/mL]	MIC [19] [µg/mL]	MIC [20] [µg/mL]	MIC [21] [µg/mL]	MIC [22] [µg/mL]	MIC [23] [µg/mL]	MIC [24] [µg/mL]	MIC [26] [µg/mL]	other results
CCCCCCCCO[C@@H]1[C@@H](OCCCCCCCC)[C@@H](OC)O[C@H](COCCOCCOCCOCCOCc2cn([C@H]3C(=O)N[C@@H]4Cc5ccc(c(Cl)c5)Oc5cc6cc(c5O)Oc5ccc(cc5Cl)[C@@H](O[C@@H]5O[C@H](CO)[C@@H](O)[C@H](O)[C@H]5NC(C)=O)[C@@H]5NC(=O)[C@H](NC(=O)[C@@H]6NC(=O)[C@@H](NC4=O)c4cc(O)cc(c4)Oc4cc3ccc4O)c3ccc(O)c(c3)-c3c(O)cc(O)cc3[C@@H](C(=O)O)NC5=O)nn2)[C@H]1OCc1ccc(OC)cc1 [listing 1 of 2 here]	> 100	11	1.4	1.2	8.16	< 0.8	1.5	20	1.8	0.8	1.2	–	–	–	–	–	–	–	–	selectivity ratio at 72 h [3]: 4; selectivity ratio at 72 h [4]: 4; IC50 [7]: 4.7 µM; Activity [9]: 50 µM
CCCCCCCCO[C@@H]1[C@@H](OCCCCCCCC)[C@@H](OC)O[C@H](COCCOCCOCCOCCOCc2cn([C@H]3C(=O)N[C@@H]4Cc5ccc(c(Cl)c5)Oc5cc6cc(c5O)Oc5ccc(cc5Cl)[C@@H](O[C@@H]5O[C@H](CO)[C@@H](O)[C@H](O)[C@H]5NC(C)=O)[C@@H]5NC(=O)[C@H](NC(=O)[C@@H]6NC(=O)[C@@H](NC4=O)c4cc(O)cc(c4)Oc4cc3ccc4O)c3ccc(O)c(c3)-c3c(O)cc(O)cc3[C@@H](C(=O)O)NC5=O)nn2)[C@H]1OCc1ccc(OC)cc1 [listing 2 of 2 here]	–	–	–	–	–	–	–	–	–	–	–	128 (≈ 58.7 µM)	128 (≈ 58.7 µM)	32 (≈ 14.7 µM)	16 (≈ 7.34 µM)	256 (≈ 117 µM)	256 (≈ 117 µM)	256 (≈ 117 µM)	64 (≈ 29.3 µM)	Activity [17]: 6.3 µM; Activity [18]: 0.78 µM; Activity [25]: 12 µM
C.CCCCCCCCO[C@H]1[C@@H](OC)O[C@H](COCCOCCOCCOCCOCc2cn([C@H]3C(=O)N[C@@H]4Cc5ccc(c(Cl)c5)Oc5cc6cc(c5O)Oc5ccc(cc5Cl)[C@@H](O[C@@H]5O[C@H](CO)[C@@H](O)[C@H](O)[C@H]5NC(C)=O)[C@@H]5NC(=O)[C@H](NC(=O)[C@@H]6NC(=O)[C@@H](NC4=O)c4cc(O)cc(c4)Oc4cc3ccc4O)c3ccc(O)c(c3)-c3c(O)cc(O)cc3[C@@H](C(=O)O)NC5=O)nn2)[C@@H](O)[C@@H]1OCCCCCCCC [listing 1 of 2 here]	> 100	12	1.8	> 100	8.17	1.3	> 100	≥ 4	2.3	> 100	2.2	–	–	–	–	–	–	–	–	selectivity ratio at 72 h [3]: 4; selectivity ratio at 72 h [4]: 4; IC50 [7]: 7 µM; Activity [9]: 50 µM
C.CCCCCCCCO[C@H]1[C@@H](OC)O[C@H](COCCOCCOCCOCCOCc2cn([C@H]3C(=O)N[C@@H]4Cc5ccc(c(Cl)c5)Oc5cc6cc(c5O)Oc5ccc(cc5Cl)[C@@H](O[C@@H]5O[C@H](CO)[C@@H](O)[C@H](O)[C@H]5NC(C)=O)[C@@H]5NC(=O)[C@H](NC(=O)[C@@H]6NC(=O)[C@@H](NC4=O)c4cc(O)cc(c4)Oc4cc3ccc4O)c3ccc(O)c(c3)-c3c(O)cc(O)cc3[C@@H](C(=O)O)NC5=O)nn2)[C@@H](O)[C@@H]1OCCCCCCCC [listing 2 of 2 here]	–	–	–	–	–	–	–	–	–	–	–	16	8	2	8	4	4	256	8	Activity [17]: 0.78 µM; Activity [18]: 0.39 µM; Activity [25]: 3.1 µM
COc1ccc(CO[C@H]2[C@H](OC)[C@@H](OC)[C@@H](OC)O[C@@H]2COCCOCCOCCOCCOCc2cn([C@H]3C(=O)N[C@@H]4Cc5ccc(c(Cl)c5)Oc5cc6cc(c5O)Oc5ccc(cc5Cl)[C@@H](O[C@@H]5O[C@H](CO)[C@@H](O)[C@H](O)[C@H]5NC(C)=O)[C@@H]5NC(=O)[C@H](NC(=O)[C@@H]6NC(=O)[C@@H](NC4=O)c4cc(O)cc(c4)Oc4cc3ccc4O)c3ccc(O)c(c3)-c3c(O)cc(O)cc3[C@@H](C(=O)O)NC5=O)nn2)cc1 [listing 1 of 2 here]	> 100	47	> 100	> 100	5.73	> 100	> 100	≥ 20	> 100	> 100	> 100	–	–	–	–	–	–	–	–	–
COc1ccc(CO[C@H]2[C@H](OC)[C@@H](OC)[C@@H](OC)O[C@@H]2COCCOCCOCCOCCOCc2cn([C@H]3C(=O)N[C@@H]4Cc5ccc(c(Cl)c5)Oc5cc6cc(c5O)Oc5ccc(cc5Cl)[C@@H](O[C@@H]5O[C@H](CO)[C@@H](O)[C@H](O)[C@H]5NC(C)=O)[C@@H]5NC(=O)[C@H](NC(=O)[C@@H]6NC(=O)[C@@H](NC4=O)c4cc(O)cc(c4)Oc4cc3ccc4O)c3ccc(O)c(c3)-c3c(O)cc(O)cc3[C@@H](C(=O)O)NC5=O)nn2)cc1 [listing 2 of 2 here]	–	–	–	–	–	–	–	–	–	–	–	16 (≈ 8.06 µM)	32 (≈ 16.1 µM)	32 (≈ 16.1 µM)	16 (≈ 8.06 µM)	16 (≈ 8.06 µM)	32 (≈ 16.1 µM)	32 (≈ 16.1 µM)	32 (≈ 16.1 µM)	–
NC12CC3CC(CC(C3)C1)C2 [AMANTADINE]	> 500	> 500	> 500	111	–	> 500	> 500	> 500	0.45	–	0.5	–	–	–	–	–	–	–	–	–
NC(=O)c1ncn([C@@H]2O[C@H](CO)[C@@H](O)[C@H]2O)n1 [RIBAVIRIN]	–	> 100	–	21	–	–	8.2	≥ 20	6.8	–	7.3	–	–	–	–	–	–	–	–	–
CC(N)C12CC3CC(CC(C3)C1)C2 (stereo unspecified) [RIMANTADINE]	> 500	> 500	> 500	5.3	–	> 500	> 500	≥ 500	0.051	4.6	0.046	–	–	–	–	–	–	–	–	–
CC(=O)N[C@H]1[C@H]([C@H](O)[C@H](O)CO)OC(C(=O)O)=C[C@@H]1NC(=N)N [ZANAMIVIR]	12	> 100	45	0.5	–	20	9.4	> 100	8.9	0.47	9	–	–	–	–	–	–	–	–	–
